ChEMBL document CHEMBL3526053, “Species-dependent uptake of glycylsarcosine but not oseltamivir in Pichia pastoris expressing the rat, mouse, and human intestinal peptide transporter PEPT1” (Drug Metab Dispos, 2012)

How the values were obtained:
[1] = test system: Komagataella pastoris; test: Stability in Pichia pastoris GS115 expressing rat recombinant PEPT1 at 5 uM measured for up to 30 mins by HPLC analysis; assay type: ADME, organism-based; settings: 0.5 h
Procedure, shortened: (§1)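 [14C]oseltamivir 5.0 µM with [14C]PEG200 5.0 µM internal standard was incubated with induced GS115 cells (vector, human, mouse or rat PEPT1) at 24°C, pH 6.5, for up to 30 min. Reactions were quenched with 20% trichloroacetic acid and centrifuged at 4°C. Supernate was analysed by HPLC with radiochemical detection; retention 14.9 min for oseltamivir, 3.6 min for PEG200. n=6.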

[2] = Protein binding in human at 50 to 500 mg, po bid; settings: plasma
[3] = biological target: T1, Solute carrier family 15 member 1 (Mus musculus, UniProt Q9JIP7); test: Inhibition of mouse recombinant PEPT1 expressed in Pichia pastoris GS115 assessed as [3H]GlySar uptake after 30s by dual-channel liquid scintillation counting analysis
T1 sequence (Q9JIP7 whole entry): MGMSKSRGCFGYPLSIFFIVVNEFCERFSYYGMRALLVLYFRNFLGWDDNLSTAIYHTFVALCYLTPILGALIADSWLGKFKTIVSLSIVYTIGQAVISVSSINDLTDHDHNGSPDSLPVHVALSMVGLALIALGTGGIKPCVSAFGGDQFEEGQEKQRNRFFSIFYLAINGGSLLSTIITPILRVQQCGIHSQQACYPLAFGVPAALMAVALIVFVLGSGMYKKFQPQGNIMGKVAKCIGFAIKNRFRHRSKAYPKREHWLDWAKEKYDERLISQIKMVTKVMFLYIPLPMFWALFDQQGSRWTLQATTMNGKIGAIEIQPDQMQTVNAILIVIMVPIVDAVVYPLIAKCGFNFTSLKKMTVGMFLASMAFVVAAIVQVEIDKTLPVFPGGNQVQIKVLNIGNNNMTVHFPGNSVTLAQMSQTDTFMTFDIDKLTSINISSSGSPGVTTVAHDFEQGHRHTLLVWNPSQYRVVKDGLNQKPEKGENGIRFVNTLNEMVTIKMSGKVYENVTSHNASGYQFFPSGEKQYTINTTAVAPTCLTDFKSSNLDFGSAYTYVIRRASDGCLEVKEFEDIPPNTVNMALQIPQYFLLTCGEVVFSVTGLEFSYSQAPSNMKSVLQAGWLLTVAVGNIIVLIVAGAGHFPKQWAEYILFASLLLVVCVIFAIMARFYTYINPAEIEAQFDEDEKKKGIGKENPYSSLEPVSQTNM

[4] = biological target: T2, Solute carrier family 15 member 1 (Rattus norvegicus, UniProt P51574); test: Inhibition of rat recombinant PEPT1 expressed in Pichia pastoris GS115 assessed as [3H]GlySar uptake after 30s by dual-channel liquid scintillation counting analysis
T2 sequence (P51574 whole entry): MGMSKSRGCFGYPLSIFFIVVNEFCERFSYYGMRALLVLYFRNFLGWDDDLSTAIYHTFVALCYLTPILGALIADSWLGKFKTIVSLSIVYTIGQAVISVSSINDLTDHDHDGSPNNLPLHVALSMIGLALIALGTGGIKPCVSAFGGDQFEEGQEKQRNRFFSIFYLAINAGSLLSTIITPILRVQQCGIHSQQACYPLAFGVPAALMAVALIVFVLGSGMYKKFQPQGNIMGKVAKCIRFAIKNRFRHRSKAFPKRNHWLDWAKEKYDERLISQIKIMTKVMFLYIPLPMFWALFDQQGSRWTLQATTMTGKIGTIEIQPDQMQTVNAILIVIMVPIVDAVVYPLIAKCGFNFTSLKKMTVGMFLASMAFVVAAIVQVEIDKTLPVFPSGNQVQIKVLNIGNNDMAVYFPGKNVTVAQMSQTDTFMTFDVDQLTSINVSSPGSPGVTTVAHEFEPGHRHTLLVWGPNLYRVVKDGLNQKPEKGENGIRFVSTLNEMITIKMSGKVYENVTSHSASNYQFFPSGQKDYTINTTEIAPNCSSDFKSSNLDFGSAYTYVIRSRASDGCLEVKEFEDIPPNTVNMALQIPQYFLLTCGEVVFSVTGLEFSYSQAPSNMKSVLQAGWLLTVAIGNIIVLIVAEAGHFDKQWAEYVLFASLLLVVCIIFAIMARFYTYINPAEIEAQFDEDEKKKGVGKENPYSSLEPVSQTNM

[5] = test system: Komagataella pastoris; test: Stability in Pichia pastoris GS115 expressing mouse recombinant PEPT1 at 5 uM measured for up to 30 mins by HPLC analysis; assay type: ADME, organism-based; settings: 0.5 h; procedure, shortened: as §1
[6] = biological target: T3, Solute carrier family 15 member 1 (Homo sapiens, UniProt P46059); test: Drug uptake in Pichia pastoris GS115 expressing human recombinant PEPT1 at 0 degC measured immediately after drug addition by dual-channel liquid scintillation counting analysis; assay type: ADME
T3 sequence (P46059 whole entry): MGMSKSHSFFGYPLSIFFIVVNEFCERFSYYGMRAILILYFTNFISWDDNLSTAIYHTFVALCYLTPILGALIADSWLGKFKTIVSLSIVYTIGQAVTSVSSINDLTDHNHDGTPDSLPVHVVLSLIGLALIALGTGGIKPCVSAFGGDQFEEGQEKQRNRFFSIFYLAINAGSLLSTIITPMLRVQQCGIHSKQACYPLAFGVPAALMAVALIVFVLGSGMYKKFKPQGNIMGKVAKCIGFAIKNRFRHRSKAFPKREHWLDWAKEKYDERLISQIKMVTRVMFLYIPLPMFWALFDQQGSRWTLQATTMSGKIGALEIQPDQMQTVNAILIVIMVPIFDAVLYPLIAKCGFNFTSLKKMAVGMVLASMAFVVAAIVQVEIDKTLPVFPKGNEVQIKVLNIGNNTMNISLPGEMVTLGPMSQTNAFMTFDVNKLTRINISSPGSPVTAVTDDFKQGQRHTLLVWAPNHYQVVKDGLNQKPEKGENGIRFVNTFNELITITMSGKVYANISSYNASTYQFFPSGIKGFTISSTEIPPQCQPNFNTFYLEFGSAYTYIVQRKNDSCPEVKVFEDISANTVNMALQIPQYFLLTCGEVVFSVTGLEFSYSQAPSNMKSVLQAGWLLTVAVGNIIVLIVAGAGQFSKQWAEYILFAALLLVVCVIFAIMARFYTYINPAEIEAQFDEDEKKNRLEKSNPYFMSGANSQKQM
Procedure, shortened: (§2)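 Nonspecific binding of 5.0 µM [14C]oseltamivir is measured at 0°C in pH 6.5 phosphate buffer. The incubation is quenched immediately after adding the drug to the methanol-induced yeast suspension. Bound radioactivity is counted by liquid scintillation and expressed as pmol/OD600. Mean ± SE (n=6).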

[7] = test system: Komagataella pastoris; test: Stability in Pichia pastoris GS115 expressing human recombinant PEPT1 at 5 uM measured for up to 30 mins by HPLC analysis; assay type: ADME, organism-based; settings: 0.5 h; procedure, shortened: as §1
[8] = biological target: T3, Solute carrier family 15 member 1; test: Inhibition of human recombinant PEPT1 expressed in Pichia pastoris GS115 assessed as [3H]GlySar uptake after 30s by dual-channel liquid scintillation counting analysis
[9] = biological target: T1, Solute carrier family 15 member 1; test: Drug uptake in Pichia pastoris GS115 expressing mouse recombinant PEPT1 at 0 degC measured immediately after drug addition by dual-channel liquid scintillation counting analysis; assay type: ADME; procedure, shortened: as §2
[10] = biological target: T2, Solute carrier family 15 member 1; test: Drug uptake in Pichia pastoris GS115 expressing rat recombinant PEPT1 at 0 degC measured immediately after drug addition by dual-channel liquid scintillation counting analysis; assay type: ADME; procedure, shortened: as §2
[11] = test system: Komagataella pastoris; test: Stability in Pichia pastoris GS115 at 5 uM measured for up to 30 mins by HPLC analysis; assay type: ADME, organism-based; settings: 0.5 h; procedure, shortened: as §1

CCOC(=O)C1=C[C@@H](OC(CC)CC)[C@H](NC(C)=O)[C@@H](N)C1.O=P(O)(O)O [OSELTAMIVIR PHOSPHATE]
Stability [1]: Stable | fraction unbound [2]: 0.58 | IC50 [3]: 10.7 mM | IC50 [4]: 18.3 mM | Stability [5]: Stable | Drug uptake [6]: 0.2 pmol/OD | Stability [7]: Stable | IC50 [8]: 27.4 mM | Drug uptake [9]: 0.2 pmol/OD | Drug uptake [10]: 0.2 pmol/OD | Stability [11]: Stable
